The source of these data is ChEMBL document CHEMBL5154742, “Thiosugar naphthalene diimide conjugates: G-quadruplex ligands with antiparasitic and anticancer activity” (Eur J Med Chem, 2022).

pIC50: −log10 of the molar value. Active and inactive are the calls of the source. The rule behind the calls is not given here.

The IC50 is the concentration at which inhibition is half-maximal. What is called pIC50 is the IC50 on a negative log10 scale, so that one unit is a factor of ten. What is called ΔTm is the shift of the melting midpoint relative to a reference.

A short description of series [1]: Drug uptake in Trypanosoma brucei at 10 uM incubated for 2 hrs by fluorescence based multiplate reader method. In kind it is ADME.
Series [2] has as its system Quadruplex DNA. The series can be described thus: Binding affinity to parallel G-quadruplex DNA TGGGGT TGGGGT TGGGGT TGGGGT (unknown origin) by mass spectrometric analysis. In kind it is nucleic-acid assay. The essentials:
(§1)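 Native ESI-FTICR MS in negative ion mode under soft conditions, in 100 mM ammonium acetate; DNA at 5 μM with ligand at 10 μM.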

A short description of series [3]: Cytotoxicity against human MRC5 cells assessed as reduction in cell viability incubated for 48 hrs by MTT assay. In kind it is toxicity, cell-based. Summed up:
(§2)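 MTT assay: 5×10^3 cells per well in DMEM with 10% hiFBS (4.5 g/L glucose for HT-29, 1 g/L for MRC-5), exposed to increasing compound concentrations for 48 h at 37 °C. MTT added for 4 h, formazan dissolved in DMSO, absorbance read at 575 nm. IC50 from four-parameter logistic fit.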
Background: Tetrazolium assays rely on reduction of a dye to a coloured formazan, in cell work by metabolically active cells.

Series [4] can be described thus: Selectivity index, ratio of IC50 for cytotoxicity against human MRC5 cells to IC50 for antileishmanial activity against Leishmania major (MHOM/IL/80/Friedlin) promastigotes. In kind it is toxicity, cell-based. The note with it: read-out: Selectivity Index. Summed up:
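Selectivity index: MRC-5 IC50 divided by L. major promastigote IC50.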

A short description of series [5]: Drug uptake in human HT-29 cells at 10 uM incubated for 2 hrs by fluorescence based multiplate reader method. Type of series: ADME, cell-based. The following applies: ht-29, 2 h. Summed up:
(§3)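 225,000 trypsinized cells incubated with 10 μM compound in 0.75 mL medium for 2 h at 37 °C; washed three times with PBS, lysed in 3% SDS and sonicated. NDI fluorescence read at ex 485/em 535 nm, quantified against a calibration curve in cell lysate and normalized to BCA protein. Reported as % of compound added.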

In series [6] the test system is HT-29. The series can be described thus: Cytotoxicity against human HT-29 cells assessed as reduction in cell viability incubated for 48 hrs by MTT assay. Type of series: functional, cell-based. The following applies: HT-29, 48 h. The essentials:
as §2

Series [7] deals with Trypanosoma brucei. The series can be described thus: Antitrypanosomal activity against Trypanosoma brucei incubated for 72 hrs by alamar blue dye based fluorimetry analysis. Type of series: functional, organism-based. The essentials:
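Bloodstream-form T. brucei S16 (Lister 427, MiTat 1.2), 1×10^3 per well in HMI-9 with 20% hiFBS, exposed to increasing compound concentrations for 72 h at 37 °C, 5% CO2. Resazurin then added for 4 h, cells lysed with SDS, fluorescence read at ex 550/em 590 nm. IC50 from four-parameter logistic fit; three independent runs, each in triplicate.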
For orientation: Resazurin is reduced to fluorescent resorufin, in cell work by metabolically active cells.

Series [8] can be described thus: Drug uptake in human MRC5 cells at 10 uM incubated for 2 hrs by fluorescence based multiplate reader method. In kind it is ADME, cell-based. The following applies: mrc5, 2 h. The essentials: as §3
In series [9] the test system is Leishmania major. The series can be described thus: Antileishmanial activity against Leishmania major (MHOM/IL/80/Friedlin) promastigotes assessed as reduction in parasite growth incubated for 72 hrs by MTT assay. In kind it is functional, organism-based. Summed up:
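L. major Friedlin promastigotes, 1×10^6/mL in modified RPMI-1640 with 10% hiFBS, exposed to increasing compound concentrations for 72 h at 28 °C; proliferation read by MTT; IC50 from four-parameter logistic fit versus untreated controls.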

The nature of series [10]: Drug localization in nucleus of human HT-29 cells at 25 uM incubated for 30 to 120 mins by DAPI staining based fluorescence microscopic analysis. The note with it: ht-29, 25 µM, time 30-120 min. Type of series: ADME, subcellular. Summed up: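 HT-29 cells grown 24 h on coverslips in FBS-free medium, then exposed to 25 μM compound for 30 or 120 min at 37 °C. Mounted in DAPI medium and imaged by widefield fluorescence microscopy; compound emission collected at 578–610 nm, DAPI at 437–474 nm.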

A short description of series [11]: Drug localization in nucleus of Trypanosoma brucei at 5 uM incubated for 30 to 120 mins by DAPI staining based fluorescence microscopic analysis. In kind it is ADME, subcellular. The following applies: time 30-120 min. The essentials: (§4)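 T. brucei at 1×10^7/mL exposed to 5 μM compound in FBS-free medium for 30 and 120 min at 37 °C; fixed in cold 4% paraformaldehyde, DAPI-stained and imaged by widefield microscopy. Compound excited with the 542–566 filter and emission collected at 578–610 nm.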

Series [12] is described as follows: Selectivity index, ratio of IC50 for cytotoxicity against human MRC5 cells to IC50 for antitrypanosomal activity against Trypanosoma brucei. Type of series: toxicity, cell-based. The note with it: MRC5 cells versus Trypanosoma brucei, read-out: Selectivity Index. The essentials:
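Selectivity index: MRC-5 IC50 divided by T. brucei IC50.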

Series [13] is described as follows: Drug localization in cytoplasm of Trypanosoma brucei at 5 uM incubated for 30 to 120 mins by DAPI staining based fluorescence microscopic analysis. Type of series: ADME, subcellular. The note with it: time 30-120 min. The essentials:
as §4

Series [14] can be described thus: Selectivity index, ratio of IC50 for human MRC5 cells to IC50 for human HT-29 cells. Type of series: toxicity. The note with it: MRC5 cells versus HT-29 cells, read-out: Selectivity Index. The essentials:
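Selectivity index: MRC-5 IC50 divided by HT-29 IC50.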

The test system of series [15] is Quadruplex DNA. The series can be described thus: Binding affinity to human G-quadruplex telomeric DNA F21T (5'-duplex GGG TTAGGG TTAGGG TTAGGG-3') assessed as change in melting temperature at 1 uM incubated for 5 min by FRET assay. Type of series: nucleic-acid assay. Summed up: (§5)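 Fluorescently labelled oligonucleotide annealed (95 °C, 5 min) in 10 mM lithium cacodylate/90 mM LiCl, pH 7.2; 0.2 μM final, with or without ligand. Held 5 min at 25 °C, then heated 0.5 °C/min to 95 °C. Tm taken at normalized signal 0.5; ΔTm = Tm with ligand minus Tm without. Tested in duplicate.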

The subject of series [16] is Quadruplex DNA. The series can be described thus: Binding affinity to human G-quadruplex telomeric DNA F21T (5'-duplex GGG TTAGGG TTAGGG TTAGGG-3') by mass spectrometric analysis. In kind it is nucleic-acid assay. The essentials:
as §1

Series [17] concerns Quadruplex DNA. The series can be described thus: Binding affinity to human G-quadruplex telomeric DNA F21T (5'-duplex GGG TTAGGG TTAGGG TTAGGG-3') assessed as change in melting temperature at 5 uM incubated for 5 min by FRET assay. Type of series: nucleic-acid assay. The essentials: as §5
Series [18] deals with Quadruplex DNA. The series can be described thus: Binding affinity to human G-quadruplex telomeric DNA F21T (5'-duplex GGG TTAGGG TTAGGG TTAGGG-3') assessed as change in melting temperature at 2 uM incubated for 5 min by FRET assay. Type of series: nucleic-acid assay. Summed up: as §5

In the case of `CN(C)CCCN1C(=O)c2ccc3c4c(c(NCc5cn(CCS[C@@H]6O[C@H](CO)[C@@H](O[C@H]7O[C@H](CO)[C@@H](O)[C@H](O)[C@H]7O)[C@H](O)[C@H]6O)nn5)cc(c24)C1=O)C(=O)N(CCCN(C)C)C3=O`, the Drug uptake in series [1] was 4.3%; in series [5] it was 23.1%; in series [8], 20.7%; in series [10], “Active”; in [11], “Active”; in [13], “Active”. In addition, the outcome in [2] and in [16] was Active. In addition, the IC50 at 48 h in [3] amounted to 2.94 µM. Also, the values for the selectivity ratio in series [4], in [12] and in series [14] were 5.7, 49 and 9.8, respectively. Moreover, the pIC50 is 6.52 in series [6], 7.22 in [7] and 6.29 in series [9]. In [15], the shift in melting temperature (ΔTm) amounted to 10 °C.

The compound `O=C1c2ccc3c4c(c(NCc5cn(CCS[C@@H]6O[C@H](CO)[C@H](O)[C@H](O)[C@H]6O)nn5)cc(c24)C(=O)N1CCN1CCOCC1)C(=O)N(CCN1CCOCC1)C3=O` registered a Drug uptake in series [1] of 6.8%. The ΔTm in series [17] amounted to 5 °C; in series [15] it was 1 °C. In series [3], the concentration for half-maximal inhibition (IC50) at 48 h turned out to be 23.5 µM. The results for the selectivity ratio in [4], in series [12] and in [14] were 0.8, 27.6 and 0.9, respectively. The pIC50 in [6] is 4.58; in series [7], 6.07; in [9] it was 4.52.

In turn, `O=C1c2ccc3c4c(c(NCc5cn(CCO[C@@H]6O[C@H](CO)[C@H](O)[C@H](O)[C@H]6O)nn5)cc(c24)C(=O)N1CCN1CCOCC1)C(=O)N(CCN1CCOCC1)C3=O` came in with a Drug uptake in [1] of 5.4%. For the same compound, the IC50 at 48 h in series [3] came out at 10.4 µM. In addition, the selectivity ratio worked out at 0.38 in series [4], 69.3 in series [12] and 2.9 in series [14]. Moreover, the pIC50 in series [6] is 5.44; in [7], 6.82; in series [9], 4.56. In addition, the ΔTm in series [18] turned out to be 5 °C; in series [15], 1 °C.
